Values after ≈ are worked out from the molar mass of the structure shown.
Experiments:
[1] = biological target: T1, Muscarinic acetylcholine receptor M1 (Homo sapiens) (UniProt P11229); settings: at 100 µM
T1 sequence (whole entry): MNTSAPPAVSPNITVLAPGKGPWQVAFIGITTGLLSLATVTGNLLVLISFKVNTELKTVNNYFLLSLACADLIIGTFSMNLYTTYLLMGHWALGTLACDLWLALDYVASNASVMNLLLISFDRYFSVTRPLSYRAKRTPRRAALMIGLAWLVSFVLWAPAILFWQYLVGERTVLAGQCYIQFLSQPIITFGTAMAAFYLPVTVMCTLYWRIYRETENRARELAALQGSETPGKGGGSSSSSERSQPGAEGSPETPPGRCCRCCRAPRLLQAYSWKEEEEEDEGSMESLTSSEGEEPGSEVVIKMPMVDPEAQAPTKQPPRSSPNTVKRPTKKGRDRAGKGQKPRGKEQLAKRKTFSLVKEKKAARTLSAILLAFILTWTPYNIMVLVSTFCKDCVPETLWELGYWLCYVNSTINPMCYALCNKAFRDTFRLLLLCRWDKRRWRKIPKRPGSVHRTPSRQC

[2] = biological target: T2, Muscarinic acetylcholine receptor M1 (Homo sapiens, UniProt P11229); test: Agonistic activity against M1 muscarinic receptor expressed in A9 L cells.; format: functional, cell-based, A9L
T2 sequence (P11229 whole entry): T1 sequence (whole entry)

[3] = biological target: T2, Muscarinic acetylcholine receptor M1; test: (§1) Binding affinity towards M1 muscarinic receptor expressed in A9 L cells by displacing [3H](R)-QNB radioligand.
[4] = Maximum release of beta-hexosaminidase was determined as a measure of degranulation; format: functional; set-up: reference not given here
In short: (§2)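 RBL-2H3 mast cell subclone stably transfected with human M4 receptor (>1 × 10^5 receptors/cell). Agonist action read as degranulation, i.e. hexosaminidase released into the supernatant, following earlier M1 methods. Dose-response data fit to a one-site stimulation model for Smax and EC50.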

[5] = biological target: T1, Muscarinic acetylcholine receptor M1 (Homo sapiens); test: Agonist activity at M1 receptor coupled to phosphoinositide metabolism at 100 uM expressed as percent stimulation above basal levels relative to carbachol response; format: functional
In short: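 Stably transfected A9 L cells (and/or NIH 3T3) expressing human M1 receptor; agonist-stimulated accumulation of [3H]-inositol phosphates measured at 100 µM test ligand. […] Mean (SEM) of two to five assays per compound.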

[6] = biological target: T3, Muscarinic acetylcholine receptor M4 (Homo sapiens, UniProt P08173); test: Agonist activity against human M4 muscarinic receptor expressed in RBL-2H3 Mast cells; format: functional, cell-based
T3 sequence (P08173 whole entry): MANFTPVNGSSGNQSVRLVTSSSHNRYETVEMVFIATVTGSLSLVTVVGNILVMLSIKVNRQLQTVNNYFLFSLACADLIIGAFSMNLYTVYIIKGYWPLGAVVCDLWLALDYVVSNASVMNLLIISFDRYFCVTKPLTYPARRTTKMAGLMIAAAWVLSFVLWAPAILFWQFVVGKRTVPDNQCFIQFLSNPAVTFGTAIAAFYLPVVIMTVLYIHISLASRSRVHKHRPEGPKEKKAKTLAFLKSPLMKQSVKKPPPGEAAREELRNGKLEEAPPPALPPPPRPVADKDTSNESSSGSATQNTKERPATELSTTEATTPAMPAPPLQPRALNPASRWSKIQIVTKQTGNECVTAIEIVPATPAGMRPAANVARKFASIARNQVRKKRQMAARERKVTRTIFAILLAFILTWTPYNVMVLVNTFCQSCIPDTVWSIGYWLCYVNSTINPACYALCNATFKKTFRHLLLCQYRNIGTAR
In short: as §2

[7] = biological target: T3, Muscarinic acetylcholine receptor M4; test: Agonist activity against M4 muscarinic receptor expressed in RBL-2H3 Mast cells.; format: functional, cell-based
In short: as §2

[8] = Solubility in deionized water.; format: physicochemical; settings: read-out: S
[9] = Solubility in Kreb-Heinsleit buffer.; format: physicochemical
[10] = biological target: T2, Muscarinic acetylcholine receptor M1; test: Agonistic activity against M1 muscarinic receptor expressed in NIH 3T3 cells; format: functional, cell-based, NIH3T3
[11] = biological target: T4, Muscarinic acetylcholine receptor M5 (Homo sapiens) (UniProt P08912); test: Maximal level of stimulation as a percentage above basal levels.; format: functional
T4 sequence (whole entry): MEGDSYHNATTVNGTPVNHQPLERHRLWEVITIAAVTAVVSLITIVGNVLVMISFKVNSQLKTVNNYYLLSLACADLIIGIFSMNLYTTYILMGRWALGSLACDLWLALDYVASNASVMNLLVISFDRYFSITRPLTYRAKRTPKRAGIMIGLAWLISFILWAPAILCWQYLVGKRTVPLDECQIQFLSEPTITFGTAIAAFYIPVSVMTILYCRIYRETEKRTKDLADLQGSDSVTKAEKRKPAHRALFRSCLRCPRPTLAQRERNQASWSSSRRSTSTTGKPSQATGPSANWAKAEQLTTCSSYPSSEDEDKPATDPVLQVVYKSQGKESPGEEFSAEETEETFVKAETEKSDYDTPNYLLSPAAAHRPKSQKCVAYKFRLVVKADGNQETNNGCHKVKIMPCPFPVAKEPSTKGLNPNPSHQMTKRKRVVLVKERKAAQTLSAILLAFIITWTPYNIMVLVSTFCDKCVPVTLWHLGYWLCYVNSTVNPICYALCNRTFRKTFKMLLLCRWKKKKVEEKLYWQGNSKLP

[12] = biological target: T2, Muscarinic acetylcholine receptor M1; test: as §1; format: cell-based, L929
In short: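 Competition binding on A9 L cell membrane homogenates (human M1) with 0.1 nM [3H]-(R)-QNB and 14 test-ligand concentrations, 0.01 nM to 3 mM. Buffer 25 mM sodium phosphate pH 7.4 with 5 mM MgCl2, 2 h at room temperature.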

SMILES | PI metabolism [1] [%] | EC50 [2] [nM] | Ki [3] [nM] | Max release [4] [%] | EC50 [7] [nM] | also measured
CN1CCC=C(c2nsnc2OCCCCOc2nsnc2C2=CCCN(C)C2)C1 | 21 | – | – | – | – | –
CN1CCC=C(c2nsnc2SCCCCCCCCCSc2nsnc2C2=CCCN(C)C2)C1 | – | 120 | 17 | – | – | –
CN1CCC=C(c2nsnc2OCCOCCOCCOCCOCCOCCOc2nsnc2C2=CCCN(C)C2)C1 | < 10 | – | 1.9 | – | – | –
CN1CCC=C(c2nsnc2SCCCCCCCCSc2nsnc2C2=CCCN(C)C2)C1 | – | 920 | 5 | – | – | –
CN1CCC=C(c2nsnc2OCCOc2nsnc2C2=CCCN(C)C2)C1 | – | – | – | 39 | – | Stimulation [5]: 50%; EC50 [6]: 3.9 µM
CN1CCC=C(c2nsnc2OCCOCCOCCOCCOc2nsnc2C2=CCCN(C)C2)C1 | 56 | – | – | 43 | 5.2 | solubility [8]: > 1000 mg/mL; solubility [9]: 20 µg/mL (≈ 0.0362 mM); EC50 [10]: 290 nM; Smax [11]: -3.7%
CN1CCC=C(c2nsnc2OCCCCCCCCCCCCOc2nsnc2C2=CCCN(C)C2)C1 | 84 | – | 1.6 | 57 | 1.4 | solubility [8]: 20 mg/mL (≈ 35.7 mM); solubility [9]: 1.7 µg/mL (≈ 0.00303 mM)
CN1CCC=C(c2nsnc2OCCCCCCCCOc2nsnc2C2=CCCN(C)C2)C1 | 8.2 | – | – | 1 | > 100000 | –
CN1CCC=C(c2nsnc2OCCCCCCOc2nsnc2C2=CCCN(C)C2)C1 | 18 | – | – | 3 | > 100000 | –
CCCCCCOc1nsnc1C1=CCCN(C)C1 | 47 | – | – | – | – | –
CN1CCC=C(c2nsnc2SCCCCCCCCCCSc2nsnc2C2=CCCN(C)C2)C1 | – | 2100 | 0.32 | 61 | 0.6 | –
CN1CCC=C(c2nsnc2OCCCCCCCCCCOc2nsnc2C2=CCCN(C)C2)C1 | 76 | – | – | 24 | 1100 | solubility [8]: 25 mg/mL (≈ 46.9 mM); solubility [9]: 4 µg/mL (≈ 0.00751 mM)
CN1CCC=C(c2nsnc2OCCCCCOc2nsnc2C2=CCCN(C)C2)C1 | -1 | – | – | – | – | –
CN1CCC=C(c2nsnc2SCCCSc2nsnc2C2=CCCN(C)C2)C1 | – | 350 | 1.2 | – | – | –
CN1CCC=C(c2nsnc2SCCCCCSc2nsnc2C2=CCCN(C)C2)C1 | – | 79 | 14 | – | – | –
CN1CCC=C(c2nsnc2SCCCCCCCSc2nsnc2C2=CCCN(C)C2)C1 | – | 180 | 7.6 | – | – | –
CN1CCC=C(c2nsnc2OCCOCCOc2nsnc2C2=CCCN(C)C2)C1 | – | – | – | – | – | Ki [12]: 4.9 nM; Stimulation [5]: < 10%
CN1CCC=C(c2nsnc2OCCCOc2nsnc2C2=CCCN(C)C2)C1 | 21 | – | – | – | – | –
CN1CCC=C(c2nsnc2OCCOCCOCCOCCOCCOc2nsnc2C2=CCCN(C)C2)C1 | < 10 | – | 1.5 | – | – | –
CN1CCC=C(c2nsnc2OCCCCCCCOc2nsnc2C2=CCCN(C)C2)C1 | -3 | – | – | 4 | > 100000 | –
C[N+](C)(C)CCOC(N)=O | – | – | – | 87 | – | Smax [11]: 110%
CN1CCC=C(c2nsnc2SCCCCCCCCCCCCSc2nsnc2C2=CCCN(C)C2)C1 | – | 13000 | 0.69 | 54 | 1 | –
CN1CCC=C(c2nsnc2SCCCCCCCCCCCSc2nsnc2C2=CCCN(C)C2)C1 | – | 1500 | 0.57 | 29 | 4.7 | –
CC(=O)OCC[N+](C)(C)C | – | – | – | – | – | Smax [11]: 99%
CN1CCC=C(c2nsnc2SCCSc2nsnc2C2=CCCN(C)C2)C1 | – | 440 | 20 | – | – | –
CN1CCC=C(c2nsnc2OCCCCCCCCCOc2nsnc2C2=CCCN(C)C2)C1 | 27 | – | 0.84 | 61 | 20000 | –
CN1CCC=C(c2nsnc2SCCCCSc2nsnc2C2=CCCN(C)C2)C1 | – | 570 | 0.93 | – | – | –
CN1CCC=C(c2nsnc2SCCCCCCSc2nsnc2C2=CCCN(C)C2)C1 | – | 590 | 0.87 | – | – | –
CN1CCC=C(c2nsnc2OCCOCCOCCOc2nsnc2C2=CCCN(C)C2)C1 | < 10 | – | – | – | – | –

Reference: ChEMBL document CHEMBL1134318, “Design, synthesis, and biological characterization of bivalent 1-methyl-1,2,5,6-tetrahydropyridyl-1,2,5-thiadiazole derivatives as selective muscarinic agonists” (J Med Chem, 2001)
